Hits are enriched below; roughly 4% of the tested compounds scored in any of these assays.
KCNK9 inh: human KCNK9 channel inhibition; HEK293 KCNK9, FluxOR thallium flux fluorescence; stronger effect = lower value; B-score at 10 µM; 310,000 compounds, 1.2% hits; AID 488922;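 active = ratio B-score over 3 SD below the library mean, with starting fluorescence within 5 SD of its mean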;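 also: negative B-score means less thallium flux so channel inhibition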
KCNQ1 pot: potentiates or activates the human KCNQ1 potassium channel; CHO-K1 KCNQ1, thallium flux FluxOR fluorescence; stronger effect = higher value; B-score at 10 µM; 310,000 compounds, 0.35% hits; AID 2648;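 active = fluorescence ratio B-score, a plate-corrected score, at least three library SD, with initial intensity B-score within 5 SD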
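Assay system: CHO-K1 cells stably expressing KCNQ1. Medium: assay buffer for compound exposure, DMSO matched across wells. Timing: 37 °C overnight plating, 90-min dark dye load, 20-min compound pretreatment. Signal: kinetic FluxOR fluorescence, 10 s baseline plus 110 s post-stimulus.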
PHOSPHO1 inh: blocks human PHOSPHO1 phosphatase activity; Q8TCT1; recombinant PHOSPHO1, absorbance phosphatase assay; inhibition, % at 13.3 µM; 290,000 compounds, 1.1% hits; in the data active = inhibition above about 60%
hERG protect: compounds protecting human hERG from proarrhythmic drug block | 310,000 compounds, 0.51% hits | activation (rescue from dofetilide block), less the hit threshold, % at 10 µM | CHO-hERG, FluxOR thallium flux, dofetilide IC70 present;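 active = activation above the mean of controls blocked by dofetilide plus 5 SD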;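 also: thallium influx through hERG after potassium depolarization seen as dye fluorescence rise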
KCNQ1 block: inhibitors of human KCNQ1 potassium channel. B-score at 10 µM. P51787. AID 2642. 310,000 compounds, 1.3% hits. CHO-K1 KCNQ1, FluxOR thallium flux fluorescence; stronger effect = higher value;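 active = compounds whose thallium flux B-score, printed positive for inhibition, exceeds three library SD while starting fluorescence stays within three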;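 also: channel opened by potassium depolarization with thallium stimulus after 20 min compound exposure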
KCNK3 block: human KCNK3 channel inhibition, primary screen | B-score at 10 µM | AID 602410 | 340,000 compounds, 0.84% hits | CHO-KCNK3 thallium flux, FluxOR fluorescence; stronger effect = lower value;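 active = B-score under library mean minus 4 SD, starting fluorescence ratio at most library mean plus 5 SD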;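 also: more negative B-score means stronger inhibition of thallium flux through KCNK3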
KCNK9 block conf: human KCNK9 inhibitor confirmation. shares compounds with KCNK9 inh. HEK293 KCNK9 cells, FluxOR thallium flux fluorescence. inhibition, % at 10 µM. 4,900 compounds, 43% hits. AID 492992;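 active = thallium signal inhibited by more than 5 SD of the compound-free buffer control wells, on both duplicate plates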
Kir2-1 spec: tests whether KCNK9 modulators also affect mouse Kir2.1. inhibition, % at 10 µM. Kir2.1 cells, FluxOR thallium flux fluorescence. 4,900 compounds, 4% hits. shares compounds with KCNK9 inh. AID 492993;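 active = thallium signal drop more than 5 SD beyond the mean of the no-compound control wells, seen in both duplicate plates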;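 also: signal is fluorescence rise after thallium addition divided by baseline fluorescence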
HEK293 Tl ctr: second check of KCNK9 modulator effects in non-induced HEK293 cells; 4,900 compounds, 40% hits; shares compounds with KCNK9 inh; FluxOR thallium flux; AID 492997; inhibition, % at 10 µM;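 active = thallium signal drop beyond 5 SD of the untreated control mean, on both duplicate plates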
KCNK3 confirm: human KCNK3 channel inhibition, confirmation assay. ratio percent of control, % at 10 µM. CHO-KCNK3 thallium flux, FluxOR fluorescence; 0% buffer, 100% carvedilol maximal block. shares compounds with KCNK3 block. AID 651638. 2,400 compounds, 99% hits;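 active = ratio percent of control, averaged over triplicates, above buffer control mean plus 5 SD, cut at about 64% in these data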;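 also: ratio is the fluorescence rise from min to max over baseline after thallium stimulus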
KCNK3 noninduced: KCNK3 inhibitor counter-screen hit in non-induced cells | shares compounds with KCNK3 block | non-induced KCNK3 parental cells, FluxOR thallium flux; stronger effect = lower value | thallium flux ratio (lower = more inhibition) at 10 µM | 2,400 compounds, 40% hits | AID 651747;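 active = thallium flux ratio, averaged over three wells, more than 5 SD below the buffer control mean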;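 also: host cells are CHO cells without KCNK3 induction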
Of the large screens only hits and unclear results are named; the others gave an inactive call (follow-up assays come after a bar, where shown).

Cc1ccc(N(C)/N=C/c2ccc(Cl)cc2Cl)nn1	none
CCCCN(CCCC)CC(O)COc1ccccc1C(=O)Nc1ccccc1 (configuration not stated)	KCNK9 inh -11, KCNK3 block -10 | KCNK9 block conf 50% | Kir2-1 spec inactive | HEK293 Tl ctr 40% | KCNK3 confirm 112 | KCNK3 noninduced inactive
O=C(CN1C(=O)NC2(CCCC2)C1=O)N1CCCSC1=Nc1ccccc1	none (no result: KCNK9 inh, KCNQ1 pot, PHOSPHO1 inh, hERG protect, KCNQ1 block)
CSc1ccc(/C=N/N2CCN(Cc3ccc(C)cc3C)CC2)cc1	none | KCNK9 block conf inactive | Kir2-1 spec inactive | HEK293 Tl ctr inactive
CCCN(/C=N/c1sc2c(c1C#N)CCCCC2)CCC	KCNK9 inh -19.4, KCNK3 block -10.9 | KCNK9 block conf 69.0% | Kir2-1 spec inactive | HEK293 Tl ctr 47.5% | KCNK3 confirm 105.0 | KCNK3 noninduced inactive
Cc1ccc2c(Cl)c(C)c(N3CCCCC3)nc2n1	none | KCNK9 block conf inactive | Kir2-1 spec inactive | HEK293 Tl ctr inactive
COc1ccccc1C(=O)NCC(=O)NC1CCCc2ccccc21 (configuration not stated)	none
CCn1cc(Cl)c(C(=O)Nc2cccc(C(F)(F)F)c2)n1	KCNK9 inh -8.46 | KCNK9 block conf 42.5% | Kir2-1 spec inactive | HEK293 Tl ctr 33.5% | KCNK3 confirm 108.3 | KCNK3 noninduced inactive
O=C(CCS(=O)(=O)c1ccccc1F)Nc1ccc(N2CCN(Cc3ccccc3)CC2)cc1	none (no result: KCNK9 inh, KCNQ1 pot, PHOSPHO1 inh, hERG protect, KCNQ1 block)
CCN(CC)C(=O)Oc1cc2c(-c3cc4cccc(OC)c4o3)cc(=O)oc2cc1C	KCNK9 inh -21, KCNK3 block -14 | KCNK9 block conf 77% | Kir2-1 spec inactive | HEK293 Tl ctr inactive | KCNK3 confirm 101 | KCNK3 noninduced inactive
CC(Nc1nc(-c2ccccc2)nc2ccccc12)c1ccccc1 (configuration not stated)	KCNK9 inh -8.9, KCNK3 block -11 | KCNK9 block conf inactive | Kir2-1 spec inactive | HEK293 Tl ctr 36% | KCNK3 confirm 102 | KCNK3 noninduced inactive
CCc1ccc(OCCNC(=O)c2ccccc2SCc2ccccc2)cc1	KCNQ1 block 7 | KCNK9 block conf inactive | Kir2-1 spec inactive | HEK293 Tl ctr 37%
O=C(CC(CC(=O)c1ccccc1)c1ccccc1)c1ccccc1	KCNK9 inh -12, KCNK3 block -11 | KCNK9 block conf 36% | Kir2-1 spec inactive | HEK293 Tl ctr 34% | KCNK3 confirm 110 | KCNK3 noninduced inactive
Cc1ccc(N(CCCCN2C(=O)c3ccccc3C2=O)C(=O)c2cccs2)cc1	none | KCNK9 block conf inactive | Kir2-1 spec inactive | HEK293 Tl ctr inactive
Fc1ccc(C(c2nnnn2CCc2ccccc2)N2CCCc3ccccc32)cc1 (configuration not stated)	KCNK9 inh -8.29, KCNK3 block -9.11 | KCNK9 block conf 34.5% | Kir2-1 spec inactive | HEK293 Tl ctr 36.0% | KCNK3 confirm 92.7 | KCNK3 noninduced 0.143
Cc1ccc(CN2CCCN(Cc3c(F)cccc3Cl)S2(=O)=O)cc1	KCNK9 inh -14, KCNK3 block -10 | KCNK9 block conf 60% | Kir2-1 spec inactive | HEK293 Tl ctr 43% | KCNK3 confirm 113 | KCNK3 noninduced inactive
CC[n+]1ccc(/C=C2\Sc3ccccc3N2CCCS(=O)(=O)[O-])c2ccccc21	none
CN(C)S(=O)(=O)N1CCC(Oc2cccc(C(=O)N3CCSCC3)c2)CC1	none
CCCCNS(=O)(=O)c1ccc2nc(SCC(=O)Nc3ccccc3)[nH]c2c1	none
O=C(Nc1ccccc1)c1sc2cc(C(F)(F)F)cnc2c1-c1cccs1	KCNK9 inh -9, KCNK3 block -9 | KCNK9 block conf 40% | Kir2-1 spec inactive | HEK293 Tl ctr 34% | KCNK3 confirm 112 | KCNK3 noninduced inactive
O=C(NCC1CCCO1)c1cccc(Br)c1 (configuration not stated)	none
COc1ccc(/C(C#N)=C/c2c(-c3ccc(Cl)cc3)nc3c(C)cccn23)cc1	KCNK9 inh -11, KCNK3 block -10 | KCNK9 block conf 42% | Kir2-1 spec inactive | HEK293 Tl ctr 29% | KCNK3 confirm 101 | KCNK3 noninduced 0.15
CCOC(=O)c1c(N)sc(-c2ccccc2)c1C	none
COc1ccccc1C(c1nnnn1C(C)(C)C)N1CCN(Cc2ccncc2)CC1 (configuration not stated)	KCNK9 inh -19, KCNK3 block -9.2 | KCNK9 block conf 76% | Kir2-1 spec inactive | HEK293 Tl ctr 34% | KCNK3 confirm 116 | KCNK3 noninduced inactive
COc1ccc(N2CCN(c3nc(-c4cccs4)nc4ccccc34)CC2)cc1	KCNK9 inh -14 | KCNK9 block conf 31% | Kir2-1 spec inactive | HEK293 Tl ctr 28%
CCOc1ccc2cc(/C=C/C(=O)c3ccco3)c(Cl)nc2c1	KCNK9 inh -12, KCNK3 block -9.6 | KCNK9 block conf inactive | Kir2-1 spec inactive | HEK293 Tl ctr 33%
CS(=O)(=O)N1CCc2cc(-c3csc(NCC4CCCO4)n3)ccc21 (configuration not stated)	none (no result: PHOSPHO1 inh)
CCOc1ccccc1N/C=C(\C#N)c1nc2ccccc2n1C	KCNK9 inh -11 | KCNK9 block conf inactive | Kir2-1 spec inactive | HEK293 Tl ctr inactive
